Test results from ChEMBL document CHEMBL1157729, “Structure-activity relationship and mechanism of action studies of manzamine analogues for the control of neuroinflammation and cerebral infections” (J Med Chem, 2010).

Legend:
HeLa [1] = experiment: Cell cycle arrest in human HeLa cells assessed as increase in G0/G1 phase accumulation at 20 uM after 24 hrs by FACS analysis; format: functional
HeLa [2] = experiment: Cell cycle arrest in human HeLa cells assessed as decrease in G2/M phase accumulation at 5 uM after 24 hrs by FACS analysis; format: functional; parameters: scale not given: the % may be the effect or the level left
Plasmodium berghei [3] = experiment: Antiplasmodial activity against Plasmodium berghei NK65 infected in Swiss Webster mice (Mus musculus) assessed as average parasitaemia at 3.3 mg/kg, perorally administered 1 day after infection for 3 days measured after 10 days post infection; format: functional; conditions: route oral
Plasmodium berghei [4] = experiment: Antiplasmodial activity against Plasmodium berghei NK65 infected in Swiss Webster mice (Mus musculus) assessed as average parasitaemia at 200 mg/kg, perorally administered 1 day after infection measured after 7 days post infection; format: functional; conditions: route oral
Mus musculus [5] = experiment: Toxicity in Plasmodium berghei NK65 infected Swiss Webster mice (Mus musculus) assessed as weight loss at 300 mg/kg, perorally; format: organism-based; parameters: dose 300 mg/kg, route oral; conditions: in vivo, po
Procedure, shortened: (§1)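 P. berghei NK-65 infection in male Swiss Webster mice (18-20 g; 2×10^7 parasitized erythrocytes i.p.; ≥5 per group). A single oral dose of 100 μl, diluted in SSV or 0.01 M HCl, then observation for toxicity signs and body weight. Parasitemia read from Giemsa-stained tail smears from day 5 through day 28. Mice free of parasitemia through day 28 counted as cured.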

Mus musculus [6] = organism: Mus musculus; experiment: Toxicity in Plasmodium berghei NK65 infected Swiss Webster mice (Mus musculus) assessed as weight loss until day 5 of post infection; format: organism-based; conditions: in vivo
Plasmodium berghei [7] = experiment: Antiplasmodial activity against Plasmodium berghei NK65 infected in Swiss Webster mice (Mus musculus) assessed as average parasitaemia at 200 mg/kg, perorally administered 1 day after infection measured after 21 days post infection; format: functional; conditions: Plasmodium berghei, NK65, route oral
Procedure, shortened: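 Male Swiss Webster mice (18-20 g), at least 5 per group, were inoculated ip with 2×10^7 P. berghei NK-65-parasitized red cells from a donor mouse and given a single oral dose (100 μl). Stock was made in SSV or 0.1 M HCl and diluted in SSV or 0.01 M HCl. Parasitemia was read from Giemsa-stained tail blood smears from day 5 to day 28. Cure meant no parasitemia through day 28.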

HeLa [8] = experiment: Cell cycle arrest in human HeLa cells assessed as increase in G0/G1 phase accumulation at 5 uM after 24 hrs by FACS analysis; format: functional
HeLa [9] = experiment: Cell cycle arrest in human HeLa cells assessed as increase in S phase accumulation at 3 uM after 24 hrs by FACS analysis; format: functional
Mus musculus [10] = experiment: Toxicity in Plasmodium berghei NK65 infected Swiss Webster mice (Mus musculus) assessed as weight loss at 10 mg/kg, intraperitoneally administered 1 day after infection measured after 3 days post infection; format: organism-based; parameters: dose 10 mg/kg, route intraperitoneal; conditions: in vivo, ip, 72 h
Plasmodium berghei [11] = experiment: Antiplasmodial activity against Plasmodium berghei NK65 infected in Swiss Webster mice (Mus musculus) assessed as parasitaemia cure at 3.3 mg/kg, perorally administered 1 day after infection for 3 days measured after 28 days post infection; format: functional; conditions: route oral
Procedure, shortened: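 Male Swiss Webster mice (18-20 g), at least 5 per group, inoculated i.p. with 2×10^7 P. berghei NK-65 parasitized red cells from a donor mouse. Oral dosing (100 μl, in SSV or dilute HCl) from day one after infection, three-day modified Peters suppressive schedule. Giemsa-stained tail blood smears from day 5 through day 28. Inhibition is % parasitemia drop on day 5 versus untreated controls. Cure means no parasitemia through day 28.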

Mus musculus [12] = experiment: Toxicity in Plasmodium berghei NK65 infected Swiss Webster mice (Mus musculus) assessed as weight loss at 200 mg/kg, perorally; format: organism-based; parameters: dose 200 mg/kg, route oral; conditions: in vivo, po; procedure, shortened: as §1
Mus musculus [13] = organism: Mus musculus; experiment: Toxicity in Plasmodium berghei NK65 infected Swiss Webster mice (Mus musculus) assessed as weight loss after 5 days post infection; format: organism-based; conditions: in vivo, 120 h
HeLa [14] = experiment: Cell cycle arrest in human HeLa cells assessed as increase in G0/G1 phase accumulation at 10 uM after 24 hrs by FACS analysis; format: functional
Plasmodium berghei [15] = experiment: Antiplasmodial activity against Plasmodium berghei NK65 infected in Swiss Webster mice (Mus musculus) assessed as inhibition of parasitaemia at 10 mg/kg, perorally administered 1 day after infection for 3 days measured after 5 days post infection; format: functional; conditions: route oral
Procedure, shortened: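 Male Swiss Webster mice (18-20 g, ≥5/group) inoculated i.p. with 2×10^7 P. berghei NK-65 parasitized RBC; oral dosing (100 μl, SSV or dilute HCl vehicle) once daily for 3 days from day 1; Giemsa-stained tail blood smears days 5–28; inhibition is % decrease versus untreated controls on day 5.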

Plasmodium berghei [16] = experiment: Antiplasmodial activity against Plasmodium berghei infected in mice (Mus musculus) at 5 mg/kg, subcutaneously administered 1 day post infection for 3 days; format: functional; conditions: route subcutaneous
HeLa [17] = experiment: Cell cycle arrest in human HeLa cells assessed as increase in S phase accumulation at 20 uM after 24 hrs by FACS analysis; format: functional
Plasmodium berghei [18] = experiment: Antiplasmodial activity against Plasmodium berghei NK65 infected in Swiss Webster mice (Mus musculus) assessed as average parasitaemia at 100 mg/kg, perorally administered 1 day after infection measured after 7 days post infection; format: functional; conditions: route oral
Plasmodium berghei [19] = experiment: Antiplasmodial activity against Plasmodium berghei NK65 infected in Swiss Webster mice (Mus musculus) assessed as average parasitaemia at 50 mg/kg, perorally administered 1 day after infection measured after 10 days post infection; format: functional; conditions: route oral
Plasmodium berghei [20] = experiment: Antiplasmodial activity against Plasmodium berghei NK65 infected in Swiss Webster mice (Mus musculus) assessed as inhibition of parasitaemia at 200 mg/kg, perorally administered 1 day after infection measured after 5 days post infection; format: functional; conditions: Plasmodium berghei, NK65, route oral
Procedure, shortened: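 Male Swiss Webster mice (18-20 g, ≥5/group) inoculated i.p. with 2×10^7 P. berghei NK-65 parasitized RBC, given a single oral dose (100 μl, SSV or dilute HCl vehicle); parasitemia by Giemsa-stained tail blood smears days 5–28; activity as % decrease versus untreated controls on day 5.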

Mus musculus [21] = experiment: Toxicity in Plasmodium berghei NK65 infected Swiss Webster mice (Mus musculus) at 10 mg/kg, intraperitoneally for 3 days administered 1 day after infection measured after 5 days post infection; format: organism-based; parameters: dose 10 mg/kg, route intraperitoneal; conditions: in vivo, ip, 120 h

Q: Which Activity (HeLa [1]) does the source give for `O[C@]12C=C(c3nccc4c3[nH]c3ccccc34)[C@@H]3CCN(CCCC/C=C\CC1)C[C@@]31C[C@@H]3/C=C\CCCCN3[C@H]12` [MANZAMINE A] here?
A: Its Activity is 67.2%.

Q: What about the Activity (HeLa [2]) of the same molecule?
A: Its Activity is 14.3%.

Q: What about the inhibition in vivo at 3.3 mg/kg (Plasmodium berghei [3]) of the same molecule?
A: The inhibition in vivo at 3.3 mg/kg was 4.3%.

Q: And the inhibition in vivo at 200 mg/kg (Plasmodium berghei [4])?
A: Its inhibition in vivo at 200 mg/kg is 0%.

Q: What about the Activity (Mus musculus [5]) of the same molecule?
A: The Activity was “Non-toxic”.

Q: And the Activity (Mus musculus [6])?
A: The Activity was “Toxic”.

Q: And the inhibition in vivo at 200 mg/kg (Plasmodium berghei [7])?
A: Its inhibition in vivo at 200 mg/kg is 0%.

Q: What about the Activity (HeLa [8]) of the same molecule?
A: Its Activity is 56.3%.

Q: What about the Activity (HeLa [9]) of the same molecule?
A: Its Activity is 56.2%.

Q: What about the Activity (Mus musculus [10]) of the same molecule?
A: Its Activity is “Toxic”.

Q: What about the inhibition in vivo at 3.3 mg/kg (Plasmodium berghei [11]) of the same molecule?
A: The inhibition in vivo at 3.3 mg/kg was 25%.

Q: What about the Activity (Mus musculus [12]) of the same molecule?
A: The Activity was “Toxic”.

Q: And the Activity (Mus musculus [13])?
A: The Activity was “Non-toxic”.

Q: What about the Activity (HeLa [14]) of the same molecule?
A: Its Activity is 59.1%.

Q: And the inhibition in vivo at 10 mg/kg (Plasmodium berghei [15])?
A: The inhibition in vivo at 10 mg/kg was 98%.

Q: And the Activity (Plasmodium berghei [16])?
A: The Activity was 19.7 days.

Q: What about the Activity (HeLa [17]) of the same molecule?
A: Its Activity is 67.2%.

Q: What about the inhibition in vivo at 100 mg/kg (Plasmodium berghei [18]) of the same molecule?
A: Its inhibition in vivo at 100 mg/kg is 0%.

Q: What about the inhibition in vivo at 50 mg/kg (Plasmodium berghei [19]) of the same molecule?
A: Its inhibition in vivo at 50 mg/kg is 0%.

Q: What about the inhibition in vivo at 200 mg/kg (Plasmodium berghei [20]) of the same molecule?
A: The inhibition in vivo at 200 mg/kg was 100%.

Q: What about the Activity (Mus musculus [21]) of the same molecule?
A: The Activity was “Toxic”.
